From ChEMBL document CHEMBL1914326, “Synthesis and anticonvulsant properties of new acetamide derivatives of phthalimide, and its saturated cyclohexane and norbornene analogs” (Eur J Med Chem, 2011)
Calls of active or inactive are those of the source. No cut-off for these calls is given here.

Experiments:
Mus musculus [1] = assay: Neurotoxicity in CF1 albino mouse assessed as motor impairment at 300 mg/kg, ip after 0.5 hrs by rotarod test; type: toxicity, organism-based; set-up: dose 300 mg/kg, route intraperitoneal; settings: in vivo
Outline: (§1)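 Acute neurotoxicity was scored on the minimal motor impairment rotorod test in male CF-1 mice. Animals in groups of eight were dosed i.p. at 30, 100 or 300 mg/kg in 0.5% methylcellulose/water and examined at 0.5 and 4 h. Untreated controls keep their balance on the rod for a prolonged time. The minimum dose causing impairment was recorded.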

Mus musculus [2] = assay: Anticonvulsant activity in CF1 albino mouse assessed as protection against subcutaneous pentylenetetrazole-induced seizures at 300 mg/kg, ip after 0.5 hrs; type: functional, organism-based; set-up: dose 300 mg/kg
Outline: (§2)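 Male CF-1 mice in groups of eight were dosed i.p. at 30, 100 or 300 mg/kg in 0.5% methylcellulose/water. At 0.5 and 4 h, pentylenetetrazole 85 mg/kg (CD97 dose) was given s.c. This dose produces clonic seizures lasting at least 5 s. The minimum protective dose was recorded, with a top dose of 300 mg/kg.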

Mus musculus [3] = assay: Anticonvulsant activity in CF1 albino mouse assessed as protection against subcutaneous pentylenetetrazole-induced seizures at 300 mg/kg, ip after 4 hrs; type: functional, organism-based; set-up: dose 300 mg/kg; outline: as §2
Mus musculus [4] = assay: Anticonvulsant activity in CF1 albino mouse assessed as protection against maximal electroshock at 300 mg/kg, ip after 0.5 hrs; type: functional, organism-based; set-up: dose 300 mg/kg
Outline: (§3)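 Male albino CF-1 mice in groups of eight received i.p. doses of 30, 100 and 300 mg/kg, suspended in 0.5% methylcellulose/water. Maximal electroshock seizures were tested at 0.5 and 4 h, with one additional 0.25 h reading at 100 mg/kg. The minimum dose giving protection was recorded. A dash means no activity at 300 mg/kg.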

Mus musculus [5] = assay: Anticonvulsant activity in ip dosed CF1 albino mouse assessed as protection against maximal electroshock after 4 hrs; type: functional; settings: read-out: MED; outline: as §3
Mus musculus [6] = assay: Neurotoxicity in CF1 albino mouse assessed as motor impairment at 300 mg/kg, ip after 4 hrs by rotarod test; type: toxicity, organism-based; set-up: dose 300 mg/kg, route intraperitoneal; settings: in vivo; outline: as §1
Mus musculus [7] = assay: Anticonvulsant activity in CF1 albino mouse assessed as protection against maximal electroshock at 300 mg/kg, ip after 4 hrs; type: functional, organism-based; set-up: dose 300 mg/kg; outline: as §3
Mus musculus [8] = assay: Anticonvulsant activity in ip dosed CF1 albino mouse assessed as protection against maximal electroshock after 0.5 hrs; type: functional; settings: read-out: MED; outline: as §3

SMILES | Activity (Mus musculus [1]) | Activity (Mus musculus [2]) | Activity (Mus musculus [3]) | Activity (Mus musculus [4]) | minimal effective dose (Mus musculus [5]) | Activity (Mus musculus [6]) | Activity (Mus musculus [7]) | minimal effective dose (Mus musculus [8])
O=C(CN1C(=O)c2ccccc2C1=O)N1CCN(c2cccc(C(F)(F)F)c2)CC1 | Non-toxic | inactive | inactive | inactive | 100 mg/kg | Non-toxic | – | –
O=C(CN1C(=O)c2ccccc2C1=O)N1CCN(c2cccc(Cl)c2)CC1 | Non-toxic | inactive | inactive | inactive | – | Non-toxic | inactive | –
O=C(CN1C(=O)C2CCCCC2C1=O)N1CCN(c2cccc(C(F)(F)F)c2)CC1 (stereo not given) | Non-toxic | inactive | inactive | – | – | Non-toxic | inactive | 100 mg/kg
O=C(CN1C(=O)C2CCCCC2C1=O)N1CCN(c2ccc(Cl)cc2)CC1 (stereo not given) | Non-toxic | inactive | inactive | inactive | 300 mg/kg | Non-toxic | – | –
O=C(CN1C(=O)C2C3C=CC(C3)C2C1=O)N1CCN(c2cccc(Cl)c2)CC1 (stereo not given) | Non-toxic | inactive | inactive | inactive | – | Non-toxic | inactive | –
O=C(CN1C(=O)c2ccccc2C1=O)N1CCN(c2ccccc2)CC1 | Non-toxic | inactive | inactive | – | – | Non-toxic | inactive | 100 mg/kg
O=C(CN1C(=O)C2CCCCC2C1=O)N1CCN(CCO)CC1 (stereo not given) | Non-toxic | inactive | inactive | inactive | – | Non-toxic | inactive | –
O=C(CN1C(=O)c2ccccc2C1=O)N1CCN(c2ccccc2Cl)CC1 | Non-toxic | inactive | inactive | – | – | Non-toxic | inactive | 100 mg/kg
O=C(CN1C(=O)C2C3C=CC(C3)C2C1=O)N1CCN(Cc2ccccc2)CC1 (stereo not given) | Non-toxic | inactive | inactive | inactive | – | Non-toxic | inactive | –
O=C(CN1C(=O)C2C3C=CC(C3)C2C1=O)N1CCN(c2ccccc2)CC1 (stereo not given) | Non-toxic | inactive | inactive | inactive | – | Non-toxic | inactive | –
O=C(CN1C(=O)c2ccccc2C1=O)N1CCN(Cc2ccccc2)CC1 | Non-toxic | inactive | inactive | inactive | – | Non-toxic | inactive | –
O=C(CN1C(=O)C2CCCCC2C1=O)N1CCN(c2cccc(Cl)c2)CC1 (stereo not given) | Non-toxic | inactive | inactive | inactive | – | Non-toxic | inactive | –
O=C(CN1C(=O)C2C3C=CC(C3)C2C1=O)N1CCN(c2ccccc2F)CC1 (stereo not given) | Non-toxic | inactive | inactive | inactive | – | Non-toxic | inactive | –
O=C(CN1C(=O)c2ccccc2C1=O)N1CCN(CCO)CC1 | Non-toxic | inactive | inactive | inactive | – | Non-toxic | inactive | –
O=C(CN1C(=O)C2CCCCC2C1=O)N1CCN(c2ccccc2)CC1 (stereo not given) | Non-toxic | inactive | inactive | – | – | Non-toxic | inactive | 300 mg/kg
